Reference: PMC7885995 (Oncogene, 2020)

Tests used:
GBM PDX lines = test: BAPTA calcium chelation before MED2; format: cell-based, human; conditions: BAPTA pretreatment, low concentrations, 5-hour CTL2/MED2; X1441, JX39, JX59
In short: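 Cells were pretreated with BAPTA-AM and then exposed to CTL2 or MED2 for 5 h, at 2.5 μM for X1441 and 5 μM for JX39 and JX59, with relative viability as read-out. For SYTOX, cells were pretreated with 50μM BAPTA and given peptide for 1.5 h. Percent SYTOX-positive cells was scored on the Xcyto10 image cytometer at 4X. Analysis used two-way ANOVA with Tukey's test.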

[1] = system: caspase 3/7 activation in GBM cells; test: Caspase 3/7 activation; format: cell-based, human
In short: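 Cells pretreated with 1–200μM QVD-OPh or 100μM Z-VAD-FMK received MED2 or CTL2. They were lifted with their media and stained for 30 min at RT with CellEvent green caspase 3/7 dye, Annexin-V AlexaFluor 647 and SYTOX orange in Annexin-V binding buffer. Imaging was on Xcyto10 at 4X with channel compensation. Read-out was mean caspase fluorescence per cell relative to CTL2 (n>5000 cells).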

[2] = system: XD456 (proneural GBM PDX); test: Cell viability; format: cell-based, human; conditions: XD456, 2.5μM MED2, 72 h, n=4
In short: (§1)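 1 × 10^4 Trypan blue-counted live cells were plated in 90 μL medium in 4 replicates; PDX cells were kept in neurosphere medium and NHAs in standard medium. Peptide (PBS-reconstituted, added as 10X in medium) went on 2 h after plating. CellTiter-Glo ATP luminescence was read at 72 h. MED2 RLU was normalized to CTL2 (5 μM for 1–5 μM; 10 μM for 10 μM). GI50 was interpolated from a standard curve.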

[3] = system: X1441 (proneural GBM PDX); test: Cell viability; format: cell-based, human; conditions: X1441, 2.5μM MED2, 72 h, n=4
In short: as §1

XD456 = test: Time-lapse imaging and SYTOX uptake; format: cell-based, human; conditions: XD456, 3μM, time-lapse imaging
In short: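 XD456 cells were given 3μM MED2 and tracked by time-lapse still frames at 10X. For membrane permeabilization, cells received 5μM CTL2 or MED2 and were imaged every 5 min for 125 min at 20X. Imaging was on CellInsight CX7 in a heated CO2 chamber using Hoechst and SYTOX orange channels. Mean SYTOX intensity per cell was scored from n>400 cells.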

JX39 (classical GBM PDX) = test: Cell viability; format: cell-based, human; conditions: JX39, 5μM MED2, normalized to 5μM CTL2, 72 h, n=4
In short: as §1

[4] = system: intracellular calcium in XD456; test: Fluo-4 calcium imaging; format: cell-based, human; conditions: XD456, 3μM, serial imaging over two hours
In short: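 1 × 10^5 XD456 cells were attached in 24-well plates and loaded at 37C for 1.5 h in 1X Fluo-4 direct calcium assay buffer with 5mM probenecid. SYTOX and then 3μM CTL2 or MED2 were added. Serial live images, including one taken before peptide, were acquired at 10X on an EVOS FL using GFP and RFP channels.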

JX12 (classical GBM PDX) = test: Cell viability; format: cell-based, human; conditions: JX12, 5μM MED2, normalized to 5μM CTL2, 72 h, n=4
In short: as §1

[5] = system: GBM PDX lines (proneural, classical, mesenchymal subtypes); test: Cell viability, statements for groups of GBM PDX lines; format: cell-based, human; conditions: multiple PDX subtypes, 5μM CTL2/MED2, 9 hours, p>0.05
JX14 (classical GBM PDX) = test: Cell viability; format: cell-based, human; conditions: JX14, 10μM MED2, normalized to 10μM CTL2, 72 h, n=4
In short: as §1

[6] = system: JX22 (mesenchymal GBM PDX); test: Cell viability; format: cell-based, human; conditions: JX22, 10μM MED2, normalized to 10μM CTL2, 72 h, n=4
In short: as §1

[7] = system: JX59 (mesenchymal GBM PDX); test: Cell viability; format: cell-based, human; conditions: JX59, 10μM MED2, normalized to 10μM CTL2, 72 h, n=4
In short: as §1

[8] = system: normal human astrocytes (NHAs); test: Cell viability; format: cell-based; conditions: CellTiter-Glo, 72 h
In short: as §1

PARP1 cleavage in XD456 = test: PARP1 cleavage immunoblot; format: cell-based, human; conditions: XD456, 3μM MED2, 5 and 24 hours
athymic nude mice = test: In vivo MED2-CY7 biodistribution, tumor-naïve mice; parameters: species or system mouse; conditions: 3 hours
[9] = system: X1016 PDX implanted into the brain of athymic nude mice; test: In vivo MED2-CY7 accumulation in orthotopic GBM PDX; parameters: species or system mouse; conditions: tail-vein, 3 hours, Pearl / Odyssey CLx imaging
In short: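 6-week-old female athymic nude mice were stereotactically implanted with 5 × 10^5 X1016 cells into the caudate putamen 1 week before dosing. They were sorted by bioluminescence for similar tumor burden and randomized, unblinded, to two doses of Cy7-labeled peptide. Peptide in 100 μL saline went by tail vein, with sacrifice at 3 h. Brains were formalin-fixed, cut into 5 mm coronal slices and imaged on Pearl. Paraffin sections were H&E-stained or imaged on Odyssey CLx at […].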

## CC(=O)OCOC(=O)CN(CC(=O)OCOC(C)=O)c1ccccc1OCCOc1ccccc1N(CC(=O)OCOC(C)=O)CC(=O)OCOC(C)=O [BAPTA, BAPTA-AM]
GBM PDX lines
  protection against MED2 cytotoxicity: no protective effects

## CC(C)[C@H](NC(=O)c1ccc2ccccc2n1)C(=O)N[C@@H](CC(=O)O)C(=O)COc1c(F)cccc1F [QVD-OPh, reference compound]
[1]; doubled QVD-OPh (200μM), n>5000
  reduction in MED2-induced caspase 3/7 activation: 50%

## CC(C)C[C@H](NC(=O)[C@H](CCCCN)NC(=O)[C@H](Cc1ccccc1)NC(=O)[C@H](CO)NC(=O)[C@H](CCCCN)NC(=O)[C@H](CCCCN)NC(=O)[C@H](Cc1ccccc1)NC(=O)[C@H](CO)NC(=O)[C@H](Cc1ccccc1)NC(=O)[C@H](CCCNC(=N)N)NC(=O)[C@H](CCCCN)NC(=O)[C@H](CCCCN)NC(=O)[C@H](CCCCN)NC(=O)[C@H](CCCCN)NC(=O)[C@H](CCCCN)NC(=O)[C@@H](N)CSC1CC(=O)N(CCC(=O)N[C@@H](Cc2ccc(O)cc2)C(=O)NCC(=O)N[C@@H](CCCNC(=N)N)C(=O)N[C@@H](CCCCN)C(=O)N[C@@H](CCCCN)C(=O)N[C@@H](CCCNC(=N)N)C(=O)N[C@@H](CCCNC(=N)N)C(=O)N[C@@H](CCC(N)=O)C(=O)N[C@@H](CCCNC(=N)N)C(=O)N[C@@H](CCCNC(=N)N)C(=O)N[C@@H](CCCNC(=N)N)C(N)=O)C1=O)C(=O)N[C@@H](CO)C(=O)NCC(=O)N[C@@H](Cc1ccccc1)C(=O)N[C@@H](CO)C(=O)N[C@@H](Cc1ccccc1)C(=O)N[C@@H](CCCCN)C(=O)N[C@@H](CCCCN)C(=O)N[C@@H](CC(N)=O)C(=O)N[C@@H](CCCCN)C(=O)N[C@@H](CCCCN)C(N)=O (some centres unmarked) [MED2]
[2]
  reduction in viability: > 50%
[3]
  reduction in viability: > 50%
XD456
  onset of morphological effects and signs of cellular injury: ≤ 1 hour
JX39 (classical GBM PDX)
  reduction in viability: > 50%
[4]
  Fluo-4 intensity (intracellular calcium): increased within minutes
JX12 (classical GBM PDX)
  reduction in viability: > 50%
[5]
  inhibition of viability in adherent vs suspension cells: equally effective
JX14 (classical GBM PDX)
  reduction in viability: > 50%
[6]
  reduction in viability: > 50%
[7]
  reduction in viability: > 50%
[8]; 5μM and 10μM
  change in NHA viability: increases in viability
[8]; 10μM
  toxicity in NHAs: no toxicity
[1]; MED2 treatment, P<0.001, n>5000
  caspase 3/7 activation compared with CTL2: increased caspase 3/7 activation
PARP1 cleavage in XD456
  PARP1 cleavage pattern: loss of both 122kD and 89kD bands with the formation of an approximately 72 kD band

## KKKKKRFSFKKSFKLSGFSFKKNKK-LC- K(Lumiprobe CY7) [MED2-CY7]
Athymic nude mice; 5 or 10 nanomoles, tail-vein, LI-COR Pearl, n=3 per dose group
  organs with greatest fluorescence intensity per mg tissue: kidney, liver, small and large intestines
Athymic nude mice; 5 or 10 nanomoles, tail-vein, n=3 per dose group
  brain partitioning: only a small percentage of total peptide reaching the brain
Athymic nude mice; tail-vein injection, tumor-naïve nude mice, Pearl imaging, n=3, p=0.026
  increase in brain (periventricular) fluorescence per mg tissue, 10nmol vs 5nmol: greater than threefold
[9]
  fluorescence in tumor-burdened regions of the brain compared to normal brain: substantial increases
